# Assays:
# YES1 = YES1 (Homo sapiens, UniProt P07947); experiment: MIB washout assay; type: binding; conditions: H23 cells, 1 μM 4h, MIB pulldown ratio SM1-71/SM1-71-R
# LIMK1 [1] = target: T1, LIMK1 (Homo sapiens, UniProt P53667); experiment: MIB washout assay; type: binding; conditions: H23 cells, 1 μM 4h, MIB pulldown ratio SM1-71/SM1-71-R
# PIK3C3 = experiment: MIB washout assay; type: binding, Human; conditions: H23 cells, 1 μM 4h, MIB pulldown ratio SM1-71/SM1-71-R
# EPHA10 = experiment: MIB washout assay; type: binding, Human; conditions: H23 cells, 1 μM 4h, MIB pulldown ratio SM1-71/SM1-71-R
# CSNK1E = experiment: MIB washout assay; type: binding, Human; conditions: H23 cells, 1 μM 4h, MIB pulldown ratio SM1-71/SM1-71-R
# EPHA2 = experiment: MIB washout assay; type: binding, Human; conditions: H23 cells, 1 μM 4h, MIB pulldown ratio SM1-71/SM1-71-R
# EIF2AK3 = experiment: MIB washout assay; type: binding, Human; conditions: H23 cells, 1 μM 4h, MIB pulldown ratio SM1-71/SM1-71-R
# PKMYT1 = experiment: MIB washout assay; type: binding, Human; conditions: H23 cells, 1 μM 4h, MIB pulldown ratio SM1-71/SM1-71-R
# CDK9 = experiment: MIB washout assay; type: binding, Human; conditions: H23 cells, 1 μM 4h, MIB pulldown ratio SM1-71/SM1-71-R
# STK16 = experiment: MIB washout assay; type: binding, Human; conditions: H23 cells, 1 μM 4h, MIB pulldown ratio SM1-71/SM1-71-R
# PIP5K1A = experiment: MIB washout assay; type: binding, Human; conditions: H23 cells, 1 μM 4h, MIB pulldown ratio SM1-71/SM1-71-R
# TGFBR2 = experiment: MIB washout assay; type: binding, Human; conditions: H23 cells, 1 μM 4h, MIB pulldown ratio SM1-71/SM1-71-R
# PRKD3 = experiment: MIB washout assay; type: binding, Human; conditions: H23 cells, 1 μM 4h, MIB pulldown ratio SM1-71/SM1-71-R
# MAP3K11 = experiment: MIB washout assay; type: binding, Human; conditions: H23 cells, 1 μM 4h, MIB pulldown ratio SM1-71/SM1-71-R
# WEE1 = experiment: MIB washout assay; type: binding, Human; conditions: H23 cells, 1 μM 4h, MIB pulldown ratio SM1-71/SM1-71-R
# ACVR1B = experiment: MIB washout assay; type: binding, Human; conditions: H23 cells, 1 μM 4h, MIB pulldown ratio SM1-71/SM1-71-R
# FYN = experiment: MIB washout assay; type: binding, Human; conditions: H23 cells, 1 μM 4h, MIB pulldown ratio SM1-71/SM1-71-R
# PRKDC = experiment: MIB washout assay; type: binding, Human; conditions: H23 cells, 1 μM 4h, MIB pulldown ratio SM1-71/SM1-71-R
# CSNK1A1 = experiment: MIB washout assay; type: binding, Human; conditions: H23 cells, 1 μM 4h, MIB pulldown ratio SM1-71/SM1-71-R
# CSNK1G3 = experiment: MIB washout assay; type: binding, Human; conditions: H23 cells, 1 μM 4h, MIB pulldown ratio SM1-71/SM1-71-R
# PAK4 = experiment: MIB washout assay; type: binding, Human; conditions: H23 cells, 1 μM 4h, MIB pulldown ratio SM1-71/SM1-71-R
# [2] = system: H23-KRAS^G12C non-small cell lung cancer (NSCLC) cell line; experiment: proliferation assay; type: cell-based, Human
# How it was run: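 NSCLC lines were mycoplasma-tested and treated with various concentrations of test compound for 72 h. Cell viability was then measured by CellTiter-Glo luminescence.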
# 43 recombinant kinases = experiment: thermal stability shift assay; type: binding; conditions: 21 of 43 recombinant kinases; protein 2 μM, inhibitor 10 μM
# SRC [3] = target: T2, SRC (Homo sapiens, UniProt P12931); experiment: mass shift assay; type: binding; conditions: incubated 4 and 24h
# How it was run: (§1)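 Kinase protein at 0.12 mM in 10 mM HEPES pH 7.5, 500 mM NaCl, incubated with 0.2 mM test compound at 4°C for 4 h and 24 h. Samples were diluted in 0.1% formic acid and desalted on a C3 pre-column. ESI-TOF was run in positive mode at 120 V, and intact mass was obtained by deconvolution to detect the adduct.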
# Target sequence in this assay (P12931 whole entry, species assumed): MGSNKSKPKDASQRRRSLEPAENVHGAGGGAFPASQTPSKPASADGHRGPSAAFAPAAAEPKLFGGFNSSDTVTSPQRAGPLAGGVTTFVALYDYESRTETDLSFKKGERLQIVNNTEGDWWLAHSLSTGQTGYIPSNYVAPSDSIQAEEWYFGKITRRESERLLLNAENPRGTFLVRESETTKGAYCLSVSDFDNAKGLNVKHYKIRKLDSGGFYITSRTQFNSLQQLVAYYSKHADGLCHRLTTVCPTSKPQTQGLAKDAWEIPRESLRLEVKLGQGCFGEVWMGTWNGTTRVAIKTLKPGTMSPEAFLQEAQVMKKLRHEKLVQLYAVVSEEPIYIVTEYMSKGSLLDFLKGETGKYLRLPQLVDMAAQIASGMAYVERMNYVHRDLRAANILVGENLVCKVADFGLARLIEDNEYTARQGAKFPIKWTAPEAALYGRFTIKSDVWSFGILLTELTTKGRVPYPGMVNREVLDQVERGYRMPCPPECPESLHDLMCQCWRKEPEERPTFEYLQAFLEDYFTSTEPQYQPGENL
# MAPK1 = MAPK1 (Homo sapiens, UniProt P28482); experiment: mass shift assay; type: binding; conditions: incubated 4 and 24h
# Sequence of MAPK1 (P28482 whole entry, species assumed): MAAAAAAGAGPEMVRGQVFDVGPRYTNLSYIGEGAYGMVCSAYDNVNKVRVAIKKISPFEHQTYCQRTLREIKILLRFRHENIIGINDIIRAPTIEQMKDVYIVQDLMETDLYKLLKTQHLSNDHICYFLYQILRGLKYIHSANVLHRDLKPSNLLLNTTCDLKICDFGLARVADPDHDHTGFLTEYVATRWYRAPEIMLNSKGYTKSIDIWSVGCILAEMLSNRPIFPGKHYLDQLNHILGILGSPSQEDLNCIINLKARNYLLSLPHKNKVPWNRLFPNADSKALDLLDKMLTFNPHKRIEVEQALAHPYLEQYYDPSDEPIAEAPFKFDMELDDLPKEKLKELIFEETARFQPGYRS
# How it was run: as §1
# MAP2K6 = MAP2K6 (Homo sapiens, UniProt P52564); experiment: mass shift assay; type: binding; conditions: incubated 4 and 24h
# Sequence of MAP2K6 (P52564 whole entry, species assumed): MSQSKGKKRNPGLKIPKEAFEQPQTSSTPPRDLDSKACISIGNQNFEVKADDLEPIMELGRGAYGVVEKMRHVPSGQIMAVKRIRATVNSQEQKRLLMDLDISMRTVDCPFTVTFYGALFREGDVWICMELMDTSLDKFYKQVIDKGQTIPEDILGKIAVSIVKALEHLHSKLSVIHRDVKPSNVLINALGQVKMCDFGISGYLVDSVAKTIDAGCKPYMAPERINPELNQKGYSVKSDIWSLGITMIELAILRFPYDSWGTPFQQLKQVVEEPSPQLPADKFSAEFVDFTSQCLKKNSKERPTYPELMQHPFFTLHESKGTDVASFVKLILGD
# How it was run: as §1
# SRC [4] = target: T2, SRC; experiment: MIB dose-dependent kinase inhibition assay; type: binding; conditions: read-out: IC50 in the MIB assay, H23 cell lysate, overnight 4°C
# Target sequence in this assay (P12931 whole entry): as the sequence (P12931 whole entry, species assumed) above
# LIMK1 [5] = target: T1, LIMK1; experiment: MIB dose-dependent kinase inhibition assay; type: binding; conditions: read-out: IC50 in the MIB assay, H23 cell lysate, overnight 4°C
# BMP2K = BMP2K (Homo sapiens, UniProt Q9NSY1); experiment: MIB dose-dependent kinase inhibition assay; type: binding; conditions: read-out: IC50 in the MIB assay, H23 cell lysate, overnight 4°C
# Sequence of BMP2K (Q9NSY1 whole entry): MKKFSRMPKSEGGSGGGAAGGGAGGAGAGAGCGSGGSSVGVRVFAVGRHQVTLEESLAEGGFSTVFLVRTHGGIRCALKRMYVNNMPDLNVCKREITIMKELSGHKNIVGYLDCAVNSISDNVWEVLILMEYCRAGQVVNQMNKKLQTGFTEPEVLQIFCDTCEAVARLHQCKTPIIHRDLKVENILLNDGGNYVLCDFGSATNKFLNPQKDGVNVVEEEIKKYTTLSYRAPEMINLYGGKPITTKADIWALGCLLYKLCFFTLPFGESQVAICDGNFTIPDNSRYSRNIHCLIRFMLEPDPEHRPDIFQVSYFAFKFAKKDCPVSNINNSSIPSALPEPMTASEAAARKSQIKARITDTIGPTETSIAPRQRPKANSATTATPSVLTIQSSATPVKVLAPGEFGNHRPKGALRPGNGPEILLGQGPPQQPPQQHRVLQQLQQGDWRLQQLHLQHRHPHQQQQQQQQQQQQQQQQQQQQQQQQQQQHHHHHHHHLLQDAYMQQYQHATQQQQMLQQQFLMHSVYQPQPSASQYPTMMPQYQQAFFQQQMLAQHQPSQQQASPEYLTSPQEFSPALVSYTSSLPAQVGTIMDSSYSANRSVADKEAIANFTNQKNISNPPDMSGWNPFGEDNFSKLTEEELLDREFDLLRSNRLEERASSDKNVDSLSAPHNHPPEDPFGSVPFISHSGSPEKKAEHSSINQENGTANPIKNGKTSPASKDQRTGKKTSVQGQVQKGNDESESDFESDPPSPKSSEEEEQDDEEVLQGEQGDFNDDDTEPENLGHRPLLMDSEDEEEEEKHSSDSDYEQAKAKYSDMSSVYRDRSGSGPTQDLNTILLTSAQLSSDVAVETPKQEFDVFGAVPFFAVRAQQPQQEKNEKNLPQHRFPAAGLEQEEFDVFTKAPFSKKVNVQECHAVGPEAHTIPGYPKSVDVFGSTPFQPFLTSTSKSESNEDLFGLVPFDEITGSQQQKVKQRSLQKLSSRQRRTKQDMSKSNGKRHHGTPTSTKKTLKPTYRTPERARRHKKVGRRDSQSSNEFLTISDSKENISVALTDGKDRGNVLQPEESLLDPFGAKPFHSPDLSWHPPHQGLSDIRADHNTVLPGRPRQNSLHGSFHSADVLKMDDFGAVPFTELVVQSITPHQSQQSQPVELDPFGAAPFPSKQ
# AURKA = target: T3, AURKA (Homo sapiens, UniProt O14965); experiment: MIB dose-dependent kinase inhibition assay; type: binding; conditions: read-out: IC50 in the MIB assay, H23 cell lysate, overnight 4°C
# T3 sequence (O14965 1-403): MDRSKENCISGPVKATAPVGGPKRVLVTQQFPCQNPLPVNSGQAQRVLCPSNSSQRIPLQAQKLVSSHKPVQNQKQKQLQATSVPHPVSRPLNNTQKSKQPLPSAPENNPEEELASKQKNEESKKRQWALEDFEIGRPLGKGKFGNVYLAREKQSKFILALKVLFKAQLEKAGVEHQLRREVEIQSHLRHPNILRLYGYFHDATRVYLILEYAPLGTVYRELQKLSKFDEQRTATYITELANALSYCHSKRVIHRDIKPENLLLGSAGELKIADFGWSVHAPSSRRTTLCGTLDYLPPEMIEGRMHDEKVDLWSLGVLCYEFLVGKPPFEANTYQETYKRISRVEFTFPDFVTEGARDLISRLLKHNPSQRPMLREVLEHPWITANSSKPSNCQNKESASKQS
# MAP2K1/2 = experiment: MIB dose-dependent kinase inhibition assay; type: binding, Human; conditions: read-out: IC50 in the MIB assay, H23 cell lysate, overnight 4°C
# CDK13 = conditions: H23 cells, 1 μM 4h, MIB pulldown ratio SM1-71/SM1-71-R
# T1 sequence (P53667 whole entry): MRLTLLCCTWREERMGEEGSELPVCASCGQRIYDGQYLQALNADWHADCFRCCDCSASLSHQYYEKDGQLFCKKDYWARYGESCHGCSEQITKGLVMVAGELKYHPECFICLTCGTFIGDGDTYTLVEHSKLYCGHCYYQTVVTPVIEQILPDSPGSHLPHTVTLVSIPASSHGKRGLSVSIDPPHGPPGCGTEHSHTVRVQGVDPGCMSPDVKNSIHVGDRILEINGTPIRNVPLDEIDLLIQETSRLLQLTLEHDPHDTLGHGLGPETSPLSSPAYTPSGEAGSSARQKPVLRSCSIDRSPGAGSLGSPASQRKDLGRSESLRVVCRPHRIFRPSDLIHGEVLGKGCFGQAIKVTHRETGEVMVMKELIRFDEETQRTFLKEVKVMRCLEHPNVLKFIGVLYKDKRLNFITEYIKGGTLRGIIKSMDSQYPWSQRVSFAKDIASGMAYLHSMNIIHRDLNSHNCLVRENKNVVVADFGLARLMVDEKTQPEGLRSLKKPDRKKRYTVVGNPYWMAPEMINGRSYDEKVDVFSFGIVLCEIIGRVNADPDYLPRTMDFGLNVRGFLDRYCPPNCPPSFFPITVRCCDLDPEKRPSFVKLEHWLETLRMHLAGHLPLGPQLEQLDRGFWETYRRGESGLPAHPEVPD
# Sequence of YES1 (P07947 whole entry): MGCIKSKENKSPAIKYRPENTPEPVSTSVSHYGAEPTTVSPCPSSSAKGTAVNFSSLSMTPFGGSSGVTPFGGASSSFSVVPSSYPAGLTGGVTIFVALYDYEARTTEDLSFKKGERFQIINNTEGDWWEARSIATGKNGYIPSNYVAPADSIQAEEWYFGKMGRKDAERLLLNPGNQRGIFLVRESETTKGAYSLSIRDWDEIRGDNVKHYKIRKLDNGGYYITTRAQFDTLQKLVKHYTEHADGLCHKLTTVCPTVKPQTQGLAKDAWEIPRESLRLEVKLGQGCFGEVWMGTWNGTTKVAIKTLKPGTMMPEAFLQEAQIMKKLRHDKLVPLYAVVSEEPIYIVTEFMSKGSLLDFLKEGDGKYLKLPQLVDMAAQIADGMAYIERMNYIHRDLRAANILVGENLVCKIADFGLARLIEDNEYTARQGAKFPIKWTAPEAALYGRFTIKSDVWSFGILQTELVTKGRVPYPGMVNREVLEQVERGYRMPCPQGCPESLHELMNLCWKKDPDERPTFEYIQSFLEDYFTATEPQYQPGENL
compound,measurement,setting,value
C=CC(=O)Nc1ccccc1Nc1nc(Nc2ccc(N3CCN(C)CC3)cc2)ncc1Cl [SM1-71],BI-0h,YES1; 0h post-washout,0.21
same,BI-6h,YES1; 6h post-washout,0.1
same,BI-0h,LIMK1 [1]; 0h post-washout,0.21
same,BI-6h,LIMK1 [1]; 6h post-washout,0.23
same,BI-0h,PIK3C3; 0h post-washout,0.28
same,BI-6h,PIK3C3; 6h post-washout,0.44
same,BI-0h,EPHA10; 0h post-washout,0.72
same,BI-6h,EPHA10; 6h post-washout,0.63
same,BI-0h,CSNK1E; 0h post-washout,0.79
same,BI-6h,CSNK1E; 6h post-washout,0.58
same,BI-0h,EPHA2; 0h post-washout,0.71
same,BI-6h,EPHA2; 6h post-washout,0.49
same,BI-0h,EIF2AK3; 0h post-washout,0.8
same,BI-6h,EIF2AK3; 6h post-washout,0.66
same,BI-0h,PKMYT1; 0h post-washout,0.47
same,BI-6h,PKMYT1; 6h post-washout,0.8
same,BI-0h,CDK9; 0h post-washout,0.46
same,BI-6h,CDK9; 6h post-washout,0.96
same,BI-0h,STK16; 0h post-washout,0.51
same,BI-6h,STK16; 6h post-washout,0.76
same,BI-0h,PIP5K1A; 0h post-washout,0.56
same,BI-6h,PIP5K1A; 6h post-washout,0.75
same,BI-0h,TGFBR2; 0h post-washout,0.53
same,BI-6h,TGFBR2; 6h post-washout,0.6
same,BI-0h,PRKD3; 0h post-washout,0.59
same,BI-6h,PRKD3; 6h post-washout,0.72
same,BI-0h,MAP3K11; 0h post-washout,0.6
same,BI-6h,MAP3K11; 6h post-washout,0.76
same,BI-0h,WEE1; 0h post-washout,0.98
same,BI-6h,WEE1; 6h post-washout,0.63
same,BI-0h,ACVR1B; 0h post-washout,0.9
same,BI-6h,ACVR1B; 6h post-washout,0.92
same,BI-0h,FYN; 0h post-washout,0.81
same,BI-6h,FYN; 6h post-washout,0.91
same,BI-0h,PRKDC; 0h post-washout,0.76
same,BI-6h,PRKDC; 6h post-washout,0.77
same,BI-0h,CSNK1A1; 0h post-washout,0.91
same,BI-6h,CSNK1A1; 6h post-washout,0.74
same,BI-0h,CSNK1G3; 0h post-washout,0.77
same,BI-6h,CSNK1G3; 6h post-washout,0.75
same,BI-0h,PAK4; 0h post-washout,0.93
same,BI-6h,PAK4; 6h post-washout,0.9
same,growth inhibitory effects,[2]; H23-KRAS^G12C cells (Fig. S2),strong growth inhibitory effects
same,IC50,"[2]; proliferation assays, H23-KRAS^G12C cells (Fig. S2A)",400 nM
same,ΔTm shifts,43 recombinant kinases,> 6 °C
same,covalent adduct formation (mass shift),SRC [3],formed covalent adducts
same,covalent adduct formation (mass shift),MAPK1,formed covalent adducts
same,covalent adduct formation (mass shift),MAP2K6,formed covalent adducts
same,IC50,SRC [4],< 10 nM
same,IC50,LIMK1 [5],< 10 nM
same,IC50,BMP2K,< 10 nM
same,IC50,AURKA,< 10 nM
same,IC50,MAP2K1/2,< 10 nM
same,BI-0h,CDK13; 0h post-washout,0.57
same,BI-6h,CDK13; 6h post-washout,0.57

# — publication PMC6634314 (Cell chemical biology, 2019)
